# Tests used:
# Staphylococcus aureus = test: Antibacterial activity against Staphylococcus aureus measured every 120 mins for 36 hrs by LB broth two-fold serial dilution method; assay type: functional
# Method in brief: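 Panel of 12 laboratory and clinical S. aureus strains with varied drug-susceptibility patterns. Compounds were two-fold serially diluted in LB broth from a maximum of 32 mg/L. Growth was followed by OD600 every 120 min for 36 h. Vancomycin was the positive control, and runs were in duplicate.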
# HCC 2998 = test: Anticancer activity against human HCC2998 cells assessed as cell growth inhibition measured after 48 hrs by SRB assay; assay type: functional; conditions: HCC 2998, 48 h
# Method in brief: (§1)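 NCI-60 five-dose screen at 100, 10, 1.0, 0.1 and 0.01 µM final. Cells in RPMI-1640 with 5% FBS and 2 mM glutamine were seeded 24 h ahead at 37°C, 5% CO2. Compound exposure was 48 h, followed by TCA fixation and SRB staining, read at 515 nm. GI50 is the concentration giving 50% lower net protein increase than control, using time-zero plates.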
# MOLT-4 = test: Anticancer activity against human MOLT4 cells assessed as cell growth inhibition measured after 48 hrs by SRB assay; assay type: functional; conditions: MOLT-4, 48 h; method in brief: as §1
# RPMI-8226 = test: Anticancer activity against human RPMI8226 cells assessed as cell growth inhibition measured after 48 hrs by SRB assay; assay type: functional; conditions: RPMI-8226, 48 h; for CC50: read-out: LC50 (the source's name); method in brief: as §1
# SR = test: Anticancer activity against human SR cells assessed as cell growth inhibition measured after 48 hrs by SRB assay; assay type: functional
# Method in brief: (§2)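 NCI 60-cell screen, five-dose mode at 100, 10, 1.0, 0.1 and 0.01 µM. Cells grown in RPMI-1640 with 5% FBS and 2 mM L-glutamine, seeded and held 24 h at 37°C, 5% CO2, then exposed for 48 h. Fixed with cold TCA (10% final), stained with 0.4% SRB and read at 515 nm. Time-zero plates were used. GI50 is the concentration giving 50% lower net protein increase than control.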
# A549 = test: Anticancer activity against human A549 cells assessed as cell growth inhibition measured after 48 hrs by SRB assay; assay type: functional; conditions: A549, 48 h; method in brief: as §1
# EKVX = test: Anticancer activity against human EKVX cells assessed as cell growth inhibition measured after 48 hrs by SRB assay; assay type: functional; method in brief: as §1
# HOP-62 = test: Anticancer activity against human HOP62 cells assessed as cell growth inhibition measured after 48 hrs by SRB assay; assay type: functional; conditions: HOP-62, 48 h; method in brief: as §1
# NCI-H226 = test: Anticancer activity against human NCI-H226 cells assessed as cell growth inhibition measured after 48 hrs by SRB assay; assay type: functional; conditions: NCI-H226, 48 h; for CC50: read-out: LC50 (the source's name); method in brief: as §1
# NCI-H460 = test: Anticancer activity against human NCI-H460 cells assessed as cell growth inhibition measured after 48 hrs by SRB assay; assay type: functional; conditions: NCI-H460, 48 h; method in brief: as §1
# SW-620 = test: Anticancer activity against human SW620 cells assessed as cell growth inhibition measured after 48 hrs by SRB assay; assay type: functional; conditions: SW-620, 48 h; for CC50: read-out: LC50 (the source's name); method in brief: as §2
# U-251 = test: Anticancer activity against human U251 cells assessed as cell growth inhibition measured after 48 hrs by SRB assay; assay type: functional; conditions: U-251, 48 h; method in brief: as §2
# LOX IMVI = test: Anticancer activity against human LOXIMVI cells assessed as cell growth inhibition measured after 48 hrs by SRB assay; assay type: functional; method in brief: as §1
# Malme-3M = test: Anticancer activity against human MALME-3M cells assessed as cell growth inhibition measured after 48 hrs by SRB assay; assay type: functional; method in brief: as §1
# M14 = test: Anticancer activity against human M14 cells assessed as cell growth inhibition measured after 48 hrs by SRB assay; assay type: functional; conditions: M14, 48 h; for CC50: read-out: LC50 (the source's name); method in brief: as §1
# MDA-MB-435 = test: Anticancer activity against human MDA-MB-435 cells assessed as cell growth inhibition measured after 48 hrs by SRB assay; assay type: functional; conditions: MDA-MB-435, 48 h; method in brief: as §1
# OVCAR-3 = test: Anticancer activity against human OVCAR3 cells assessed as cell growth inhibition measured after 48 hrs by SRB assay; assay type: functional; conditions: OVCAR-3, 48 h; method in brief: as §1
# OVCAR-5 = test: Anticancer activity against human OVCAR5 cells assessed as cell growth inhibition measured after 48 hrs by SRB assay; assay type: functional; conditions: OVCAR-5, 48 h; for CC50: read-out: LC50 (the source's name); method in brief: as §1
# OVCAR-8 = test: Anticancer activity against human OVCAR8 cells assessed as cell growth inhibition measured after 48 hrs by SRB assay; assay type: functional; conditions: OVCAR-8, 48 h; method in brief: as §1
# ACHN = test: Anticancer activity against human ACHN cells assessed as cell growth inhibition measured after 48 hrs by SRB assay; assay type: functional; conditions: for CC50: read-out: LC50 (the source's name); method in brief: as §1
# CAKI-1 = test: Anticancer activity against human Caki1 cells assessed as cell growth inhibition measured after 48 hrs by SRB assay; assay type: functional; conditions: CAKI-1, 48 h; method in brief: as §1
# RXF 393 = test: Anticancer activity against human RXF393 cells assessed as cell growth inhibition measured after 48 hrs by SRB assay; assay type: functional; conditions: RXF 393, 48 h; method in brief: as §1
# UO-31 = test: Anticancer activity against human UO31 cells assessed as cell growth inhibition measured after 48 hrs by SRB assay; assay type: functional; conditions: UO-31, 48 h; for CC50: read-out: LC50 (the source's name); method in brief: as §2
# PC-3 = test: Anticancer activity against human PC3 cells assessed as cell growth inhibition measured after 48 hrs by SRB assay; assay type: functional; conditions: PC-3, 48 h; method in brief: as §1
# Hs-578T = test: Anticancer activity against human Hs578T cells assessed as cell growth inhibition measured after 48 hrs by SRB assay; assay type: functional; method in brief: as §1
# BT-549 = test: Anticancer activity against human BT549 cells assessed as cell growth inhibition measured after 48 hrs by SRB assay; assay type: functional; conditions: BT-549, 48 h; method in brief: as §1
# T47D = test: Anticancer activity against human T47D cells assessed as cell growth inhibition measured after 48 hrs by SRB assay; assay type: functional; method in brief: as §2
# [1] = system: Mycobacterium tuberculosis; test: Antitubercular activity against Mycobacterium tuberculosis H37Rv ATCC27294 measured after 2-3 weeks by agar dilution SPOTi assay; assay type: functional; conditions: H37Rv ATCC 27294
# Method in brief: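 Agar dilution SPOTi on Middlebrook 7H10 with 0.5% glycerol and 10% OADC. Final compound levels 50, 20, 10, 5, 2 mg/L, added from DMSO dilutions. 2 µL of a 10^6 CFU/mL inoculum from a 4-week Löwenstein-Jensen culture spotted per well, incubated 2-3 weeks at 37°C. MIC is the lowest concentration with no visible growth. Repeated on a separate day; isoniazid was the reference.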
# [2] = Selectivity index, ratio of LC50 for mouse 3T3 cells to MIC for Mycobacterium tuberculosis H37Rv ATCC27294; assay type: toxicity; conditions: read-out: Selectivity Index
smiles,measurement,setting,value
COc1ccc(C(=O)/C=C/c2ccc(Cl)cc2)cc1S(N)(=O)=O,MIC,Staphylococcus aureus,> 57 µM
same,GI50,HCC 2998,1.78 µM
same,LC50,HCC 2998,7.48 µM
same,GI50,MOLT-4,2.93 µM
same,LC50,MOLT-4,> 100 µM
same,GI50,RPMI-8226,2.61 µM
same,CC50,RPMI-8226,> 100 µM
same,GI50,SR,0.86 µM
same,LC50 (concentration giving 50% net cell kill),SR,> 100 µM
same,GI50,A549,2.69 µM
same,LC50 (concentration killing 50% of cells),A549,30.8 µM
same,GI50,EKVX,4.56 µM
same,LC50 (concentration killing 50% of cells),EKVX,50.5 µM
same,GI50,HOP-62,2.51 µM
same,LC50,HOP-62,31.2 µM
same,GI50,NCI-H226,3.66 µM
same,CC50,NCI-H226,95.7 µM
same,GI50,NCI-H460,2.58 µM
same,LC50 (concentration causing 50% net cell kill),NCI-H460,30 µM
same,GI50,SW-620,1.76 µM
same,CC50,SW-620,8.45 µM
same,GI50,U-251,1.96 µM
same,LC50,U-251,9.33 µM
same,GI50,LOX IMVI,1.28 µM
same,LC50 (concentration giving 50% net cell kill),LOX IMVI,5.47 µM
same,GI50,Malme-3M,5.89 µM
same,LC50,Malme-3M,54.8 µM
same,GI50,M14,2.13 µM
same,CC50,M14,21.2 µM
same,GI50,MDA-MB-435,4.34 µM
same,LC50 (concentration killing 50% of cells present at time zero),MDA-MB-435,41.6 µM
same,GI50,OVCAR-3,2.04 µM
same,LC50,OVCAR-3,9.7 µM
same,GI50,OVCAR-5,3.08 µM
same,CC50,OVCAR-5,44.9 µM
same,GI50,OVCAR-8,3.55 µM
same,LC50 (concentration giving 50% net cell kill),OVCAR-8,32.6 µM
same,GI50,ACHN,1.94 µM
same,CC50,ACHN,8.75 µM
same,GI50,CAKI-1,2.72 µM
same,LC50,CAKI-1,32.5 µM
same,GI50,RXF 393,1.98 µM
same,LC50 (concentration causing 50% net cell kill),RXF 393,7.96 µM
same,GI50,UO-31,1.89 µM
same,CC50,UO-31,22 µM
same,GI50,PC-3,2.24 µM
same,LC50,PC-3,17 µM
same,GI50,Hs-578T,3.28 µM
same,LC50,Hs-578T,> 100 µM
same,GI50,BT-549,2.29 µM
same,LC50,BT-549,27.3 µM
same,GI50,T47D,3.2 µM
same,LC50,T47D,59 µM
same,MIC,[1],14 µM
same,selectivity ratio,[2],0.29
COc1ccc(C(=O)/C=C/c2ccc(Cl)cc2)cc1S(=O)(=O)Nc1c(N)nc(SC)[nH]c1=O,MIC,Staphylococcus aureus,> 57 µM
same,GI50,HCC 2998,1.92 µM
same,LC50,HCC 2998,6.5 µM
same,GI50,MOLT-4,3.71 µM
same,LC50,MOLT-4,> 100 µM
same,GI50,RPMI-8226,2.17 µM
same,CC50,RPMI-8226,> 100 µM
same,GI50,SR,3.57 µM
same,LC50 (concentration giving 50% net cell kill),SR,> 100 µM
same,GI50,A549,2.57 µM
same,LC50 (concentration killing 50% of cells),A549,30 µM
same,GI50,EKVX,3.94 µM
same,LC50 (concentration killing 50% of cells),EKVX,80.3 µM
same,GI50,HOP-62,1.81 µM
same,LC50,HOP-62,8.7 µM
same,GI50,NCI-H226,2.34 µM
same,CC50,NCI-H226,52.9 µM
same,GI50,NCI-H460,2.49 µM
same,LC50 (concentration causing 50% net cell kill),NCI-H460,29.1 µM
same,GI50,SW-620,1.58 µM
same,CC50,SW-620,28.3 µM
same,GI50,U-251,1.58 µM
same,LC50,U-251,6.16 µM
same,GI50,LOX IMVI,1.63 µM
same,LC50 (concentration giving 50% net cell kill),LOX IMVI,6.34 µM
same,GI50,Malme-3M,3.02 µM
same,LC50,Malme-3M,41.8 µM
same,GI50,M14,2 µM
same,CC50,M14,15.7 µM
same,GI50,MDA-MB-435,2.95 µM
same,LC50 (concentration killing 50% of cells present at time zero),MDA-MB-435,48 µM
same,GI50,OVCAR-3,1.94 µM
same,LC50,OVCAR-3,8 µM
same,GI50,OVCAR-5,2.83 µM
same,CC50,OVCAR-5,38.2 µM
same,GI50,OVCAR-8,3.07 µM
same,LC50 (concentration giving 50% net cell kill),OVCAR-8,37.1 µM
same,GI50,ACHN,3.23 µM
same,CC50,ACHN,36.5 µM
same,GI50,CAKI-1,3.83 µM
same,LC50,CAKI-1,79.5 µM
same,GI50,RXF 393,1.6 µM
same,LC50 (concentration causing 50% net cell kill),RXF 393,6.67 µM
same,GI50,UO-31,1.89 µM
same,CC50,UO-31,12.9 µM
same,GI50,PC-3,2.53 µM
same,LC50,PC-3,32.8 µM
same,GI50,Hs-578T,3.56 µM
same,LC50,Hs-578T,> 100 µM
same,GI50,BT-549,1.63 µM
same,LC50,BT-549,6.17 µM
same,GI50,T47D,2.45 µM
same,LC50,T47D,38.8 µM
same,MIC,[1],20 µM
same,selectivity ratio,[2],0.65
